Data as given in ChEMBL document CHEMBL1152520.

How the values were obtained:
[1] = Inhibition of LPS-induced AP1 transcriptional activation expressed in mouse RAW264.7 cells assessed as AP1 activity at 10 uM treated after LPS challenge measured after 24 hrs by luciferase reporter gene assay relative to control
RAW264.7 = experiment: Inhibition of LPS-induced NF-kappaB transcriptional activation expressed in mouse RAW264.7 cells assessed as NF-kappaB activity at 10 uM treated after LPS challenge measured after 24 hrs by luciferase reporter gene assay relative to control; format: cell-based
How it was run: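 RAW 264.7 cells, about 1 10^5 per well, were seeded 24 h before co-transfection (lipofectamine plus) with pAP-1-Luc or pNF-κB-Luc plus the pGL-hRluc internal control. At 48 h post-transfection, E. coli 0111:B4 LPS (100 ng/mL final) was added for 6 h. Compound in DMSO (10 µM final) was then added and cells were harvested 24 h later. Dual-luciferase readout: firefly/Renilla ratio expressed as multiples of the untreated control, mean SEM, n = 3. Paired Student's t-test.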

Compound	Activity [1]	luciferase ratio (RAW264.7)
C[C@@]12CC[C@@H]3[C@@](CC[C@H]4[C@@]3(C)CCC[C@@]4(C)C(=O)O)(CC(=O)N1)C2	3.19	0.15
C[C@@]12CC[C@H]3[C@]4(C)CCC[C@@](C)(C(=O)O)[C@H]4C[C@H](O)[C@]3(C/C1=N\O)C2	2.69	0.16
C[C@@]12CC[C@@H]3[C@@](CC[C@H]4[C@@]3(C)CCC[C@@]4(C)C(=O)O)(CC(=O)O1)C2	2.38	0.2
C[C@@]12CC[C@@H]3[C@@](CC[C@H]4[C@@]3(C)CCC[C@@]4(C)C(=O)O)(C/C1=N\O)C2	4.87	0.15
C[C@@]12CC[C@@H]3[C@@](CC[C@H]4[C@@]3(C)[C@@H](O)CC[C@@]4(C)C(=O)O)(C/C1=N\O)C2	3.52	0.13
C[C@@]12CC[C@@H]3[C@@](C/C1=N\O)(C2)[C@@H](O)C[C@H]1[C@@]3(C)[C@@H](O)CC[C@@]1(C)C(=O)O	3.37	0.26

More lines, main results first:

Activity [1]	Compound	luciferase ratio (RAW264.7)
2.85	CC1=C[C@@]2(CC#N)CC[C@H]3[C@@](C)(CCC[C@@]3(C)C(=O)O)[C@@H]2CC1	0.22
2.98	C[C@@]12CC[C@@H]3[C@@](CC1=O)(C2)[C@@H](O)C[C@H]1[C@@]3(C)[C@@H](O)CC[C@@]1(C)C(=O)O	0.16
2.22	CC1=CC[C@@H]2[C@](CC#N)(CC[C@H]3[C@@]2(C)CCC[C@@]3(C)C(=O)O)C1	0.18
